Calb FLC – C. albicans growth modulation with fluconazole; growth inhibition, % (no concentration beside the values); C. albicans CaCi-2 (fluconazole-resistant clinical isolate) + fluconazole, Alamar Blue growth, 48 h; actives 0.57% (n = 300,000);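 active means growth inhibition above about 58% in most replicates, limit read from the data, passing the limit was not always enough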;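 further: all wells also contain fluconazole at 8 µg/ml as a sub-toxic cotreatment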
Neddyl block – blocks human cullin neddylation. P61081+Q13564. TR-FRET cullin neddylation, biochemical. inhibition, % at 25 µM. actives 0.58% (n = 360,000). AID 651699; in the data active means inhibition above about 36%
HIF act – HIF pathway transcriptional activation; U2OS HRE-luciferase reporter, luminescence; normalized: DMSO 0%, desferrioxamine 100%; activation, % at 7.5 µM (by protocol); actives 0.32% (n = 300,000);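 active means mean activation of at least 10% of the iron chelator positive control signal, with at least half of replicates also reaching 10%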
FXN GAA850 act – increases GAA850 frataxin promoter reporter activity. HEK293 lucGAA850 FXN promoter luciferase reporter, 24 h; percent of 10 µM SAHA response. activation, % at 6 µM. actives 0.56% (n = 360,000). AID 540364;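 active means activation above the average of all compounds screened plus 3 SD, cutoff fixed separately per campaign, cut at about 7.5% in these data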
procasp7 counter – activates human procaspase-7, counter-screen for procaspase-3 activators; P55210; recombinant procaspase-7, Ac-DEVD-pNA absorbance 405 nm; D23A/D198A/D206A triple mutant, cannot self-cleave; scale: DMSO 0, 5 µM enzyme 100; activation, % at 8.5 µM; actives 0.093% (n = 330,000); AID 463210;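 active means percent activation above the screen-wide mean plus 3 SD, cut at about 25% in these data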
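Assay system: Uncleavable procaspase-7 mutant enzyme / Input: 2 µM procaspase-7 mutant as dispensed / Dosing: single nominal 8.5 µM compound dose, 0.8% DMSO final / Timing: 1 h enzyme–compound preincubation and 2 h substrate reaction, both 25 °C / Detection: p-Nitroaniline absorbance at 405 nm, read at 0 and 120 min / Replication: singlicate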
procasp3 activ – activators of human procaspase-3; activation, % at 8.5 µM; AID 463141; P42574; actives 0.11% (n = 330,000); recombinant procaspase-3 D3A, Ac-DEVD-pNA absorbance 405 nm;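 active means activation above the mean of all tested compounds plus 3 SD, cut at about 21% in these data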
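Assay system: Procaspase-3 D3A mutant, all three cleavage aspartates alanine. Buffer or medium: Zinc-free HEPES saline buffer with Triton X-100. Times: 1 h compound preincubation, 2 h substrate hydrolysis at 25 °C. Measured by: 405 nm absorbance of p-nitroaniline, reads at 0 and 120 min. Read-out basis: percent activation relative to control range. Replicates: singlicate.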
Numbers stand for hits; . = inactive; / = no result shown. This is a sample that favours compounds with a hit; in the whole collection about 1.9% have one here.

SMILES | Calb FLC | Neddyl block | HIF act | FXN GAA850 act | procasp7 counter | procasp3 activ
COc1ccc(-c2ccc(C(=O)NCc3ccccc3)c3occc23)c(C)c1 | / | / | / | . | / | /
CCCCCCCCCCCC1=C(O)C(=O)C=C(O)C1=O | 92 | . | . | . | . | .
Cc1cc(-n2c(C)cc(C(=O)COc3ccc4ccc(=O)oc4c3)c2C)no1 | . | 54.6 | . | . | . | .
Cc1ccccc1Oc1ccc2c(c1)[C@@H]1C[C@H](N(C)C(=O)c3cccnc3)[C@H]([C@H](C)O)C(=O)N1CC2 | / | . | / | . | / | /
COc1cc2cc(C(=O)N/N=C/c3ccccc3Cl)[nH]c2cc1OC | . | / | . | . | . | .
O=Cc1ccc(O)c2ncccc12 | 94.1 | / | . | . | / | /
COCCn1c(C)cc(C(=O)COC(=O)c2cncc(Br)c2)c1C | . | . | . | . | . | .
CC(Oc1cccc(Cl)c1)C(=O)Nc1ccc(N2CCOCC2)cc1N1CCOCC1 (stereo not drawn) | . | . | . | . | . | .
Cc1ccccc1C(=O)NNC(=S)NC(=O)c1ccccc1 | 97.7 | . | . | . | . | .
Cc1nn(CC(=O)NCCCc2ccccc2)c(C)c1[N+](=O)[O-] | 87 | . | . | . | . | .
Oc1c(C(c2ccccc2Cl)N2CCCC2)ccc2cccnc12 (stereo not drawn) | 105.2 | . | 59.0 | . | . | .
Cc1ccc(C(=O)NNC(=S)NC(=O)c2ccccc2)cc1 | . | 38.9 | . | . | . | .
CCCS(=O)(=O)NC(=O)C1(C)CCN(C(=O)c2c(F)cccc2F)C1 (stereo not drawn) | / | . | / | . | / | /
COCCNC(=O)C1(C)CCN(C(=O)COc2ccc(Cl)cc2Cl)C1 (stereo not drawn) | / | . | / | . | / | /
OCc1ccc(-c2cncc3nccn23)cc1 | / | / | / | . | / | /
COc1ccc(Nc2cc3n(c(=O)n2)CCc2cc(OC)c(OC)cc2-3)cc1 | . | 47 | . | . | . | .
CCC1(c2ccc(Cl)cc2)NC(=S)N(c2ccccc2)N1 (stereo not drawn) | 117 | . | . | . | . | .
CCOC(=O)c1c(-c2ccccc2Cl)cn2ccccc12 | 91 | / | . | . | . | .
COCc1c(C(C)C)nc(C(C)C)c(/C=C/[C@@H](O)C[C@@H](O)CC(=O)O)c1-c1ccc(F)cc1 | 112 | / | . | / | . | .
CC(=O)Nc1cccc(-c2ccnc3c2CC(C(=O)NCCc2ccccc2)O3)c1 (stereo not drawn) | / | . | / | . | / | /
O=C1CCC/C(=N/Nc2ccc(Cl)cc2)C1 | 105.7 | . | . | . | . | .
Cc1csc(NC(=O)c2cc(=O)[nH]c3ccc(S(=O)(=O)N4CCOCC4)cc23)n1 | . | 57 | . | . | . | .
COc1ccccc1/C=C/C1C(C(=O)OCC(C)C)=C(C)N=C2SCCC(=O)N21 (stereo not drawn) | . | . | . | . | . | .
COC(CN(C(=O)CCl)C(C(=O)NC1CCCCC1)c1ccc(Cl)cc1)OC (stereo not drawn) | . | . | 63 | . | . | .
Cc1ccn2c(NC3CCCC3)c(-c3ccccn3)nc2c1 | . | 38 | . | . | . | .
SMILES | Calb FLC | Neddyl block | HIF act | FXN GAA850 act | procasp7 counter | procasp3 activ
COCC(=O)Nc1ccc2c(c1)[C@@H]1C[C@H](CC(=O)OC)O[C@H](CO)[C@@H]1O2 | / | . | / | . | / | /
CCCCCCCC[n+]1cccc2c3ccccc3ccc21 | 102 | / | . | . | . | .
O=C(Cn1nc(-c2ccco2)ccc1=O)Nc1ccc(Br)cc1 | . | 45 | . | . | . | .
O=C(Nc1ccc(/C=C/c2nc3ccccc3o2)cc1)c1c(F)cccc1F | . | / | . | . | . | .
O=C(CSc1cccc[n+]1[O-])CSc1cccc[n+]1[O-] | 72.9 | . | . | . | . | .
CN(C)c1ccc(CNc2ncnc3sccc23)cc1 | 84.9 | . | . | . | . | .
Cc1ccc(C2=NNC3(CCOC(C)(C)C3)S2)cc1 (stereo not drawn) | 95.5 | . | . | . | . | .
Oc1c(C(c2cccs2)N2CCN(c3ccccc3)CC2)ccc2cccnc12 (stereo not drawn) | / | / | / | / | . | .
C[N+](=O)C1C(=O)Nc2ccccc21 (stereo not drawn) | / | . | / | / | / | /

Bioassay records (PubChem BioAssay)
